Data from ChEMBL document CHEMBL4513216, “Probing the Open Global Health Chemical Diversity Library for Multistage-Active Starting Points for Next-Generation Antimalarials” (ACS Infect Dis, 2020).

Assay: Toxicity liver stage against HepG2, at 10uM
Assay type: cell-based
Set-up: test concentration 10 uM, cell line HepG2-A16-CD81EGFP
Conditions: human, HepG2-A16-CD81EGFP cells; read-out: INHIBITION
How it was run: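 Uninfected HepG2-A16-CD81EGFP cells, 3 × 10^3 per well, 1536-well, plated on prespotted compound at 10 μM final, parasite-free screening media added to match infected plates; puromycin 10 μM positive, DMSO 0.5% negative; run in parallel with 48 h PbLuc assay at 37 °C, 5% CO2; viability by CellTiter-Glo luminescence, normalized to controls.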

In the case of `O=C1c2cccnc2OC(CN2CCOCC2)CN1Cc1cccs1` (centres undefined), the cytotoxicity at 10 µM was -3.35%.
Work on `COc1ccc(CN2CC(O)CN(C(=O)OCC(C)C)CC2=O)cc1` (centres undefined) yielded a cytotoxicity at 10 µM of -7.34%.
Work on `Cc1cc(C)n2c(CCCNS(=O)(=O)c3ccc(F)cc3)nnc2n1` yielded a cytotoxicity at 10 µM of 2.38%.
Compound `O=C(c1ccc(Cl)s1)N1CC(c2nc(-c3ccc[nH]c3=O)no2)C1` has a cytotoxicity at 10 µM of -1.26%.
`CN1CCN([C@@H]2CCN(C(N)=O)[C@H]2Cc2ccccc2)CC1` gave a cytotoxicity at 10 µM of 2.41%.
With `CCO[C@@H]1CC[C@H]2[C@H]1OCCN2S(=O)(=O)c1cn(C)cn1` the cytotoxicity at 10 µM was 5.59%.
`O=C1CC2(CCN(c3nncs3)C2)CN1c1cncnc1` (centres undefined) showed a cytotoxicity at 10 µM of -0.376%.
`Cc1nnc(N2C[C@H](C(=O)NCc3ccco3)[C@@H]3CCO[C@@H]3C2)s1` gave a cytotoxicity at 10 µM of 8.5%.
For `Cc1ccc(C(=O)N2C[C@@H]3COC[C@]3(COCc3cccnc3)C2)cn1`, the cytotoxicity at 10 µM was 0.719%.
`Cc1ccc(N2N=C(C(=O)NCC3CC3)S(=O)(=O)c3cccnc32)cc1` gave a cytotoxicity at 10 µM of 6.72%.
`COCCNC(=O)Cn1cc2c(n1)c(C)nn2C` gave a cytotoxicity at 10 µM of 4.6%.
In the case of `CN(C)C(=O)CN1CCC(c2c(C(N)=O)sc3ncccc23)C1` (centres undefined), the cytotoxicity at 10 µM was 8.42%.
Compound `COc1cccc([C@@]2(O)CC[C@@H]3CN(C(=O)c4c[nH]nc4C)C[C@@H]32)c1` has a cytotoxicity at 10 µM of 2.67%.
`CS(=O)(=O)c1cc(Cl)cnc1C1CCN(C(=O)C2CC2)CC1` showed a cytotoxicity at 10 µM of 8.21%.
`CC(C)(C)c1ccc2c(c1)CCN2C(=O)c1[nH]c(=O)[nH]c(=O)c1N` showed a cytotoxicity at 10 µM of 7.22%.
Compound `Brc1cnc(NCCCOCC2CCOCC2)nc1` has a cytotoxicity at 10 µM of 16.8%.
For `CCn1c(=O)n(CCC(=O)N(C)Cc2ccc(C)o2)c2ccccc21`, the cytotoxicity at 10 µM was -2.42%.
Compound `O=C(c1ccc(Cl)cn1)N1CCC(COCc2ccccc2)C1` (centres undefined) has a cytotoxicity at 10 µM of 5.88%.
For `CC(C)Oc1ccc(CNC(=O)c2cc(C(N)=O)cs2)cc1F`, the cytotoxicity at 10 µM was 12.6%.
`CCOc1ccccc1C(CC(=O)N(C)C)NC(C)=O` (centres undefined) showed a cytotoxicity at 10 µM of -4.67%.
In the case of `CNC(=O)CN1CCCC1c1ccccc1Br` (centres undefined), the cytotoxicity at 10 µM was -2.22%.
For `CC(C)(C)OC(=O)N1CSC[C@@H]1C(=O)NCc1ccc(C#N)cc1`, the cytotoxicity at 10 µM was 11.6%.
`Cc1cc2ncc(C(C)NCc3cccnc3)c(C)n2n1` (centres undefined) gave a cytotoxicity at 10 µM of -0.0764%.
`CN1CCCC(N(C)S(=O)(=O)c2cccc3ncccc23)C1` (centres undefined) showed a cytotoxicity at 10 µM of -6.46%.
Compound `Cc1ccc(-c2noc(C(C)(C)NS(C)(=O)=O)n2)cc1F` has a cytotoxicity at 10 µM of 2.77%.
Work on `c1ccc2[nH]c(C3CCN(Cc4noc(C5CC5)n4)CC3)cc2c1` yielded a cytotoxicity at 10 µM of 7.67%.
Compound `Cc1nc2c(c(=O)[nH]1)CCN(C(=O)c1[nH]nc3c1CC(C)CC3)C2` (centres undefined) has a cytotoxicity at 10 µM of 13.4%.
`CCc1ccc2ncn(Cc3ncc[nH]3)c(=O)c2c1` gave a cytotoxicity at 10 µM of 11.1%.
In the case of `CC(C)c1cc(CN(C)C(=O)CN2CCCCC2=O)no1`, the cytotoxicity at 10 µM was 8.01%.
`c1cn(CC2CCOCC2)c(-c2cc(CN3CCCC3)cs2)n1` gave a cytotoxicity at 10 µM of -2.96%.
With `CN(C)c1cnn(CC(=O)N2CCCCCC2)c(=O)c1` the cytotoxicity at 10 µM was -10.6%.
Work on `CCc1cc(N(C)CCC(O)c2ccccc2)n2nccc2n1` (centres undefined) yielded a cytotoxicity at 10 µM of -1.14%.
In the case of `CNc1cc(C)nc(-c2cc(NC3CCNCC3)nc3[nH]ccc23)n1`, the cytotoxicity at 10 µM was -2.98%.
With `COCCN1CCC(CN(CC2CCCO2)C(=O)Cn2cccn2)CC1` (centres undefined) the cytotoxicity at 10 µM was -3.79%.
Compound `CCn1ncnc1CN1CCC(CNC(=O)c2cccc(C)n2)C1` (centres undefined) has a cytotoxicity at 10 µM of 8.57%.
`Cn1nc2c(c1NC(=O)c1ccc(C3CCCN3C3CCC3)s1)CCC2` (centres undefined) gave a cytotoxicity at 10 µM of -5.08%.
For `Cc1ccccc1-c1cccc(CN2C[C@H]3C(=O)NC[C@@]3(C(=O)O)C2)c1`, the cytotoxicity at 10 µM was -0.147%.
Work on `Cc1nn(C)cc1-c1cc(C(F)(F)F)c2c(C)nn(CC(=O)O)c2n1` yielded a cytotoxicity at 10 µM of -4.79%.
In the case of `CC(C)c1n[nH]c(C2CN(C(=O)c3ncoc3C(C)C)CCO2)n1` (centres undefined), the cytotoxicity at 10 µM was -7.22%.
`CC(C)c1noc(C(C)N2CCN(Cc3cccnc3)CC2)n1` (centres undefined) showed a cytotoxicity at 10 µM of -5.44%.
`CC(c1cccc(Cl)c1)N(C)Cc1nc2c(cnn2C)c(=O)[nH]1` (centres undefined) gave a cytotoxicity at 10 µM of -10.5%.
In the case of `Cc1cc(C)n(CC2CCCN2C(=O)c2cccn3ccnc23)n1` (centres undefined), the cytotoxicity at 10 µM was -7.45%.
Work on `Cc1nnc2n1CCN(C(C(=O)NC(C)C)c1ccccc1)C2` (centres undefined) yielded a cytotoxicity at 10 µM of -5.92%.
In the case of `Cc1nc(C2CCCN2C(=O)c2csc3c2CCCC3)no1` (centres undefined), the cytotoxicity at 10 µM was -10.3%.
Work on `Cc1cc(C2CCCN2C(=O)c2cc3c(s2)CCC3)no1` (centres undefined) yielded a cytotoxicity at 10 µM of -11%.
With `COc1cccc(C2CCCN2CCCNS(C)(=O)=O)c1` (centres undefined) the cytotoxicity at 10 µM was -2%.
In the case of `Cc1nc(C)n(CC2CCCN2Cc2cn3cc(Cl)ccc3n2)n1` (centres undefined), the cytotoxicity at 10 µM was -16.7%.
With `COc1ccc(S(=O)(=O)N2CCc3ccc(F)cc32)cc1C(=O)O` the cytotoxicity at 10 µM was -11.4%.
`Cc1cccc(CNC(C)c2ccc(OCC(=O)NC3CC3)cc2)c1` (centres undefined) gave a cytotoxicity at 10 µM of -10%.
With `c1ccc(-n2ccc(CN3CCCC(Cn4cncn4)C3)n2)cc1` (centres undefined) the cytotoxicity at 10 µM was -16%.
In the case of `Cc1ccc(-c2nc(CN3CCN(CC(=O)N(C)C)CC3)cs2)o1`, the cytotoxicity at 10 µM was -22%.
Work on `Cc1nc(C)n(CC2CCCCN2CC(=O)Nc2cc(C)on2)n1` (centres undefined) yielded a cytotoxicity at 10 µM of 2.67%.
In the case of `CC(C)COCCCNC(=O)NCC(O)c1cccc(F)c1` (centres undefined), the cytotoxicity at 10 µM was -3.1%.
`O=C(CCc1cscn1)N1CCCC(c2ccn[nH]2)C1` (centres undefined) gave a cytotoxicity at 10 µM of -9.14%.
With `Cc1ccc(CNC(=O)NCc2cccnc2N(C)C)s1` the cytotoxicity at 10 µM was -4.15%.
`CC(C)c1nc(C2CCCN2Cc2ccn(C)c(=O)c2)no1` (centres undefined) showed a cytotoxicity at 10 µM of -12.2%.
For `CCOc1cc(CNC(=O)N2CCC(Cc3cnn(C)c3)C2)ccn1` (centres undefined), the cytotoxicity at 10 µM was -8.29%.
Compound `CC(C)c1ccc(C(O)Cn2c(=O)c(C#N)cn(C3CC3)c2=O)cc1` (centres undefined) has a cytotoxicity at 10 µM of -11.5%.
In the case of `CCc1nc(CN2CCCN(C(=O)C(C)COC)CC2)cs1` (centres undefined), the cytotoxicity at 10 µM was -0.884%.
For `CCCc1nc(CN2CCOC(Cn3cncn3)C2)no1` (centres undefined), the cytotoxicity at 10 µM was -7.03%.
In the case of `Cc1ccccc1Cc1cnc(NC(=O)C2CNC(=O)N2)s1` (centres undefined), the cytotoxicity at 10 µM was -3.37%.
In the case of `O=C(COCC1CC1)N1CCCC(n2ccnc2)C1` (centres undefined), the cytotoxicity at 10 µM was 0.0481%.
Compound `CNS(=O)(=O)c1cccc(CNC(=O)c2c(C)nn(C)c2C)c1` has a cytotoxicity at 10 µM of 9.26%.
For `COc1ccccc1OCCC(=O)N1CCCC1Cn1cc(C)cn1` (centres undefined), the cytotoxicity at 10 µM was 6.02%.
With `c1cnnc(N2CCCC(NCc3ccc(-n4ccnc4)cc3)C2)c1` (centres undefined) the cytotoxicity at 10 µM was 0.866%.
With `Cc1cc(CN(C)C(=O)c2ccc(F)cc2Br)no1` the cytotoxicity at 10 µM was 0.864%.
`CNC(=O)C1(N2CCC[C@H]2C(=O)NC2CCOCC2)CCOCC1` gave a cytotoxicity at 10 µM of 0.705%.
Compound `Cn1cc(CN2CCC(F)(F)C3(CCN(c4cccnc4)C3)C2)cn1` (centres undefined) has a cytotoxicity at 10 µM of 3.89%.
With `COCCN1C[C@@H]2[C@@H](OC)CCN(Cc3ccc(C)o3)[C@@H]2C1` the cytotoxicity at 10 µM was -4.42%.
`COc1ncccc1C(=O)N1CC[C@H]2C[C@H](c3nnc(C)[nH]3)O[C@@H]2C1` showed a cytotoxicity at 10 µM of 2.4%.
For `COCCN1CCC2(C1)c1ccccc1S(=O)(=O)N2Cc1ccccc1` (centres undefined), the cytotoxicity at 10 µM was 10.5%.
In the case of `CN(C)CC(=O)N1CCC2(CCc3cc(-c4cccnc4)ccc32)CC1`, the cytotoxicity at 10 µM was 4.01%.
Work on `COc1ccc(CN2CCC3(CC2)CC(c2cccnc2)CO3)cc1` (centres undefined) yielded a cytotoxicity at 10 µM of -0.259%.
Work on `c1ccc(CN2C[C@@H]3CCCO[C@@H]3[C@H](Nc3ccccn3)C2)nc1` yielded a cytotoxicity at 10 µM of -7.39%.
With `Cn1cc2c(n1)C(CNCc1ccco1)OCC2` (centres undefined) the cytotoxicity at 10 µM was -1.54%.
Work on `CN(Cc1ccco1)[C@@H]1CN(Cc2ccco2)[C@@H]2CCCO[C@H]12` yielded a cytotoxicity at 10 µM of 1.41%.
`COCCN1C(=O)CCC12CCC(NCc1ccc(OC)cc1)CC2` (centres undefined) showed a cytotoxicity at 10 µM of 11.5%.
For `Cc1ccoc1C1=NNC(=CN2CCn3c(nnc3C(C)C)C2)O1`, the cytotoxicity at 10 µM was -13.1%.
Work on `O=C(Cn1ccc(=O)cc1)N1C[C@@H]2CC[C@H]1CN(c1ncccn1)C2` yielded a cytotoxicity at 10 µM of 4.52%.
